STK33 kinase inh: human STK33 kinase inhibition; Q9BYT3; purified STK33, MBP phosphorylation, ADP-Glo luminescence; inhibition, % at 10 µM; actives 0.073% (n = 320,000); AID 2661;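 active means inhibition at or above 25%, using the most active replicate where run in duplicate; inactive means inhibition below 25%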
Target sequence (Q9BYT3 whole entry, looked up): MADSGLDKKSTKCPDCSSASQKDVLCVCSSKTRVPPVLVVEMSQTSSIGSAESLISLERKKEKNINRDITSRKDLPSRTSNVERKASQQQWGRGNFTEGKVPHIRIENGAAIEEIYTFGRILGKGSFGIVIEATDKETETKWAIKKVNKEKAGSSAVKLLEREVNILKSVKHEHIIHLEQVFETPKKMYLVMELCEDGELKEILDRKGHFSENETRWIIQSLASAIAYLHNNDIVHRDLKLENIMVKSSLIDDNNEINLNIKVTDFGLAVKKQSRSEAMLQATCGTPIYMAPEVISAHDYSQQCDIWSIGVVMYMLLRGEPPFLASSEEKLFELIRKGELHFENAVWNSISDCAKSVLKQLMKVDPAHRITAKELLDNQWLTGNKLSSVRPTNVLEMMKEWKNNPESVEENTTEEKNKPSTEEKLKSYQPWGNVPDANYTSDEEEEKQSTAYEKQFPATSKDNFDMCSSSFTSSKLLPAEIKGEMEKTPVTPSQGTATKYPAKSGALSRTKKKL
CDK5 p35 inh: inhibitors of human CDK5/p35 kinase | inhibition, % at 10 µM | AID 488839 | Recombinant CDK5/p35, ADP-Glo luminescence, 60 min | actives 0.01% (n = 330,000) | Q00535+Q15078;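 active means highest replicate inhibition of at least 50% and at least 75% of replicates reaching 50%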;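 further: plate controls were DMSO neutral control for no effect and GW8510 at 10 µM for full effect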
GSK3 alpha inh: blocks human GSK-3 alpha kinase. ADP-Glo luminescence, 60 min. P49840. inhibition, % at 10 µM. actives 0.1% (n = 320,000);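 active means more than half of replicates show inhibition above 20%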;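 further: GST-tagged GSK-3 alpha with peptide substrate and 25 µM ATP; 0% = DMSO neutral wells and 100% = GW8510 positive control wells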
GSK3B inh: human GSK3beta kinase inhibition. P49841. GST-GSK3beta kinase, ADP-Glo luminescence, 60 min; active compounds read low. activity score (negative = inhibition), % at 10 µM. actives 0.038% (n = 300,000);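 active means more than half of replicate wells score below -50%, meaning over 50% inhibition versus plate controls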;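 further: 0% = median DMSO wells and -100% = median GW8510 positive control wells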
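Assay system: GST-tagged human GSK3beta kinase, cell-free; Input: 1.6 ng GSK3beta; Medium: Tris/MgCl2 kinase buffer; Timing: 60 min enzyme reaction, room temperature; Signal: ADP-Glo luminescence quantifying ADP generated by kinase; Evaluation: score relative to plate controls; Benchmarks: DMSO neutral wells and GW8510 at 20 µM as positive.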
Numbers without * were called inactive; · = not tested or not shown. A selection: hits, their analogues and other compounds. The true share with any hit is near 0.16%.

SMILES	STK33 kinase inh	CDK5 p35 inh	GSK3 alpha inh	GSK3B inh
Cc1[nH]nc2c1C(c1ccc(N(C)C)cc1)C1=C(CC(C)(C)CC1=O)N2 (configuration not stated)	0	0	13	-18
CCN1/C(=C/C(C)=O)Sc2ccc(OC)cc21	9	·	56*	-3
COc1cc(C)c2c(c1C=O)Oc1c(c(C)c(O)c3c1C(O)OC3=O)OC2=O (configuration not stated)	44*	1	5	0
C=C(C(=O)c1ccccc1)C(NC(C)(C)C)c1ccccc1 (configuration not stated)	·	-1	·	·
Cc1ccc(C2C3=C(CC(C)(C)CC3=O)Nc3n[nH]c(C)c32)cc1 (configuration not stated)	2	1	77*	-60*
Cc1ccc(NC(=O)c2cccc(C(=O)Nc3ccc(C)cc3C(=O)O)c2)c(C(=O)O)c1	37*	0	-3	10
CN(C)CCCNc1nc(N)c([N+](=O)[O-])c(NCCO)n1	0	1	50*	-25
C=CC(=O)Nc1ccc(Nc2nc(NC3CCC(N(C)C)CC3)nc3c2ncn3C(C)C)cc1 (configuration not stated)	81*	95*	15	·
C=CCC[C@H](Cc1ccc(F)cc1)C(=O)OC[C@@H](Cc1c[nH]c2ccccc12)NC(=O)[C@H](CC=C)CC(=O)N(CCO)Cc1ccccc1	1	-1	2	·
COC(=O)c1cccc(Nc2nc(-c3cccnc3)nc3ccccc23)c1	2	1	2	-3
C#CCOCCOCCOCCNc1nc(N2CCOCC2)nc(N2CCN(C(=O)CCCCCCCCCCNC(=O)[C@H]([C@@H](C)CC)n3cc(CCCCN=C(N)N)nn3)CC2)n1	0	-4	11	·
CCCN(CCC)Cc1c(C(=O)N/N=C/c2ccncc2)nnn1-c1nonc1N	0	-2	74*	-45
O=C(O)c1ccc(Nc2nc(-c3cccnc3)nc3ccccc23)cc1	7	·	61*	2
Cc1cc2oc3cc(NCCC4CCCN4C)ccc3c(=O)c2cc1C (configuration not stated)	6	3	4	-3
CCOc1ccccc1/C=N/NC(=O)c1nnn(-c2nonc2N)c1CN1CCCC1	1	-1	109*	-86*
CCN(CC)Cc1c(C(=O)N/N=C/c2cccnc2)nnn1-c1nonc1N	-1	-2	53*	0
O=C(Nc1cccc(-c2cn3cccnc3n2)c1)c1ccc(Br)o1	32*	-2	0	4
COC1CCC2(C)C(=CCC3C4CC(O)CC4(C)CCC32)C1 (configuration not stated)	·	0	·	·
CC(C)C(=O)Nc1cccc(-c2cnc3ccccc3n2)c1	3	-1	0	9
O=C(O)c1cccc(Nc2nc(-c3cccnc3)nc3ccccc23)c1	32*	0	44	-1
COc1cc(C2C(C#N)=C(N)Oc3n[nH]c(-c4cccnc4)c32)cc(Br)c1O (configuration not stated)	0	0	53*	-34
COc1ccc(C)cc1NC(=O)c1cccc(C(=O)Nc2cc(C)ccc2OC)c1	0	1	-4	-3
CN1CCN(c2ccc(NC(=O)c3ccc(-c4ccc(Cl)cc4)o3)cc2)CC1	0	-1	2	-7
N#CC1=C2SCN(Cc3ccccc3)CN2C(=O)CC1c1ccccc1F (configuration not stated)	0	15	61*	-8
COc1ccc(/C=C(\C#N)C(=O)N=CN(C)C)cc1	0	1	·	0
SMILES	STK33 kinase inh	CDK5 p35 inh	GSK3 alpha inh	GSK3B inh
O=C(CCc1ccc(O)cc1)c1c(O)cc(O)cc1O	30*	12	9	-7
Cc1cn(CC(=O)NCc2ccc3c(c2)OCO3)c(=O)[nH]c1=O	·	2	·	·
CCn1cc(/C=C/C(=O)c2ccc(O)cc2)c(C)n1	44*	3	1	4
COc1cc(O)c(CC=C(C)C)c(O)c1C(=O)CCc1ccc(O)cc1	0	-3	-2	-6
CC1=C(C(=O)OCc2ccc3c(c2)OCO3)C(c2ccccc2)NC(=O)N1 (configuration not stated)	-1	4	63*	0
CC(C)C[C@H](CO)Nc1nc(Nc2cccc(Cl)c2)c2ncn(C(C)C)c2n1	2	22	-3	0
Nc1nc(NCC2CCCO2)nc(Nc2ccccc2)c1[N+](=O)[O-] (configuration not stated)	0	0	10	2
O=c1cc(-c2ccc(O)cc2)oc2ccccc12	4	2	2	6
C/C=C/Cn1c(SCc2ccc(Cl)cc2)nc2c1c(=O)[nH]c(=O)n2C	29*	1	2	-2
Nc1nc(NCCO)nc(N2CCCCCC2)c1[N+](=O)[O-]	2	6	54*	-17
Cc1ccc(NC(=O)N2CCN(C/C=C/c3ccccc3)CC2)cc1	1	1	-5	1
C=C[C@H]1CN2CC[C@H]1C[C@H]2[C@H](O)c1ccnc2ccc(OC)cc12	-2	1	-2	3
CC(=O)Nc1cc2c3c(cccc3c1)-c1ccccc1-2	·	3	·	·
O=c1cc(-c2ccncc2)oc2ccccc12	8	2	58*	-41
Cc1ccc(C(=O)O/N=C(\N)c2ccccn2)c(C)c1	0	51*	-1	-28
CCCCCCCCC[n+]1cccc2c3ccccc3ccc21	-3	1	9	-9
CC(C)CNc1nc(N)c([N+](=O)[O-])c(N2CCCCCC2)n1	2	1	12	-32
N#CC(C#N)=C1SC(=Nc2ccccc2)C(=Nc2ccccc2)N1c1ccccc1	·	-1	·	·
CN(C)C=NC(=O)/C(C#N)=C1\CCc2ccccc2N1	10	1	52*	-34
CCNc1nc(N)c(C(=O)c2ccc(Cl)s2)s1	8	6	98*	-90*
CCc1ncc(/C=C2\C(=O)Nc3ccccc32)[nH]1	49*	11	9	-3
COCCn1c(SCc2ccc(Cl)cc2)nc2c1c(=O)[nH]c(=O)n2C	-1	0	-3	1
CCn1c2ccc(/C(C)=N\O)cc2c2cc(/C(C)=N\O)ccc21	37*	0	2	1
CCCS(=O)(=O)Nc1ccc(Nc2c3ccccc3nc3ccccc23)c(OC)c1	·	0	·	·

Source: PubChem BioAssay (Broad Institute)
